# Screening data: PubChem BioAssay, several laboratories
# STAT1 inh – STAT1 signaling inhibition. NIH 3T3 STAT1-luciferase reporter, IFN-gamma, luminescence. inhibition, % at 5.5 µM. hit rate 0.35% among 200,000. AID 920;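 active = inhibition above a set limit, the mean inhibition across all tested compounds plus 3 SD, cut at about 34% in these data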;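 also: 0% = IFN-gamma with DMSO and 100% = IFN-gamma with 300 µM nifuroxazide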
# MT stabilize HCS – microtubule stabilization, imaging screen | HeLa tubulin immunostaining HCS, 24 h; share of cells brighter than vehicle mean+2SD | % tubulin-high responders, % at 10 µM | hit rate 0.83% among 200,000;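 active = plate Z-score above 3 for both tubulin-high and condensed-nucleus cell shares, with cell loss under 80%, at 10 µM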;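 also: anti alpha tubulin signal scored within the nucleus-defined area of each cell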
# b-catenin transl – alters nuclear translocation of beta-catenin in HeLa cells | immunofluorescence imaging | nuclear translocation activity, % at 5 µM | hit rate 0.3% among 190,000 | AID 1665;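 active = nuclear translocation activity above 50% at 5 µM, with a well cell count of 50 or more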;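 also: per-cell ratio of nuclear to cytoplasmic median beta-catenin stain intensity; plate controls were DMSO negative control for no effect and GSK-3 inhibitor IX positive control for full effect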
#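 System: HeLa cells, endogenous beta-catenin; compound dosing: 5 µM primary single dose, 0.1% DMSO, 0.02–20 µM confirmation series; incubation: 24 h compound exposure at 37°C, 5% CO2; signal: beta-catenin immunofluorescence imaging with DAPI; evaluation: % activation, nuclear-to-cytoplasmic median beta-catenin signal ratio per cell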
# STAT3 inh – STAT3 signaling inhibition. hit rate 0.89% among 190,000. AID 862. inhibition, % at 5.5 µM. U3A cells, IL-6 STAT3-luciferase reporter, luminescence; host cell line lacks STAT1;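 active = inhibition above the mean inhibition across all screened compounds plus 3 SD, cut at about 44% in these data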;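 also: 0% = DMSO only wells and 100% = 100 µM nifuroxazide control wells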
# STAT3 act-1 – STAT3 signaling activation; U3A cells, IL-6 STAT3-luciferase reporter, luminescence; 100% = signal with IL-6 EC80 alone; activation (% of control), % at 5.6 µM; hit rate 0.91% among 190,000;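 active = activation above the screen-wide mean of compound activation plus 3 SD, cut at about 130% in these data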;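 also: 0% = background luminescence of wells with medium and substrate only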
#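 Material: STAT3-luciferase reporter U3A cells. Controls: IL-6-treated wells, 100% activation. Read-out: % activation versus median of IL-6-stimulated wells. Probe or stimulus: IL-6 stimulus at 33 ng/mL final. Timing: compound 1 h, then IL-6 6 h at 37 °C. Signal: reporter luminescence signal.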
# STAT3 act-2 – STAT3 activation, confirmation assay | shares compounds with STAT3 act-1 | U3A STAT3-luciferase reporter, IL-6 potentiation, luminescence; U3A cells lack STAT1; 100 means same as IL-6 alone | potentiation (% of control), % at 5.7 µM | hit rate 64% among 1,200 | AID 1267;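 active = percent activation of the STAT3 luciferase reporter above a set limit taken from the earlier primary screen, cut at about 130% in these data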;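 also: 0% = background signal of medium plus substrate and 100% = median of IL-6 with DMSO wells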
# NFkB act 2 – counter-screen for STAT3 activators: NF-kappaB activation; shares compounds with STAT3 act-1; human cells, NF-kappaB reporter activation; activation (% of control), % at 5.7 µM; hit rate 11% among 1,200; in the data active = activation above about 120%;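 also: reporter induced by TNF-alpha stimulation; 100% = median of stimulated DMSO wells and 0% = no signal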
# STAT1 act STAT3c – STAT1 activation in STAT3 activator counter-screen | shares compounds with STAT3 act-1 | NIH 3T3 STAT1-luciferase reporter, IFN-gamma, luminescence | activation (% of control), % at 5.7 µM | hit rate 13% among 1,200 | AID 1318;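 active = activation above the solvent-only control well mean plus 3 SD, set per screening run, cut at about 120% in these data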;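 also: 100% = IFN-gamma with DMSO median signal so 100% means no change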
# * hit, by the source's call; . = no result shown. Shown are actives, neighbours in structure and some others; about 2.4% of the full set was active somewhere.
SMILES,STAT1 inh,MT stabilize HCS,b-catenin transl,STAT3 inh,STAT3 act-1,STAT3 act-2,NFkB act 2,STAT1 act STAT3c
CCOc1ccc(N/C(SCc2cccc([N+](=O)[O-])c2)=C(/C#N)C(N)=O)cc1,13,.,1,4,98,.,.,.
Cn1c(SCc2cccc([N+](=O)[O-])c2)nc2c(c1=O)SCC2,24,3,-2,18,86,.,.,.
O=[N+]([O-])c1ccc(S(=O)(=O)N2CCN(Cc3c[nH]c4ccccc34)CC2)cc1,14,2,-2,-62,152*,155*,105,100
O=C(/C=C\Nc1cccc(F)c1)c1cccs1,-38,3,2,26,84,.,.,.
C(=N\Nc1nc2ccccc2[nH]1)/c1ccc2ncccc2c1,.,.,2,.,.,.,.,.
N#Cc1sc2nc(-c3ccccc3)cc(C(F)(F)F)c2c1N,5,4,-3,-36,148*,155*,104,112
O=C1CN(C(=O)c2ccc(Br)o2)C(c2ccccc2)c2cc(Br)ccc2N1 (stereo unspecified),1,4,.,-47,142*,139*,100,111
O=C(NC1CCCC1)C1CCN(C(=O)c2ccc(-c3ccccc3)cc2)CC1,7,2,1,2,101,.,.,.
Cn1c(=O)c(/C=C/c2ccc(F)cc2)nc2ccccc21,-24,3,-1,-51,152*,177*,120,129*
O=C(/C=C/c1ccco1)OCC1CCCN2CCCCC12 (stereo unspecified),-2,1,0,4,99,.,.,.
O=C(c1cc[n+]([O-])cc1)N1CCc2c([nH]c3ccccc23)C1c1ccccc1Cl (stereo unspecified),10,1,3,-83,176*,155*,100,91
Cc1ccc2c(c1)CCCN2C(=O)c1cccs1,6,10,0,-51,146*,132,103,107
O=C(Nc1ccccc1)c1ccc(S(=O)(=O)N2CCOCC2)cc1,3,2,4,11,92,.,.,.
COc1ccc2nc(N=Nc3c(O)ccc4ccccc34)sc2c1,11,9,-3,-43,137*,133,103,90
N/C(=N\OC(=O)c1cccc(Br)c1)c1ccccc1,-30,2,0,-72,158*,152*,131*,151*
COc1ccc(-c2cn3ccccc3n2)cc1,.,.,0,.,.,.,.,.
Cc1cc(N/N=C/c2c[nH]c3ccccc23)c2ccccc2n1,5,3,0,-53,148*,141*,100,88
Cc1cc(Nc2ccccc2)n(-c2ccc(C(=O)O)cc2)n1,4,2,-1,1,104,.,.,.
O=[N+]([O-])c1cc(S(=O)(=O)NC2=NCCCCC2)ccc1NCC1CCCCC1,10,2,0,24,86,.,.,.
Oc1[nH]c2ccccc2c1/C=N/N1CCCCC1,-8,3,-2,-50,145*,103,100,103
COc1ccc(C2=Nn3c(nnc3-c3ccncc3)SC2)cc1OC,23,5,5,-24,127,.,.,.
CCN(CC)S(=O)(=O)c1ccc(-c2nnc3sc4cccc(C)c4n23)cc1,4,2,.,-54,148*,160*,110,107
Cc1ccc(-n2c(C)nc3oc4ccccc4c(=O)c3c2=O)cc1,-19,2,2,-55,149*,159*,122*,135*
Cc1ccc(OCC(=O)Nc2cccc3nsnc23)c(C)c1,5,5,-12,-53,145*,131,105,94
Cc1ccc(C(=O)N2CCC3(CC2)Oc2ccc(Cl)cc2C(=O)C32CC(c3cccnc3)=NO2)s1 (stereo unspecified),.,.,0,.,.,.,.,.
SMILES,STAT1 inh,MT stabilize HCS,b-catenin transl,STAT3 inh,STAT3 act-1,STAT3 act-2,NFkB act 2,STAT1 act STAT3c
Nn1cnnc1N/N=C\c1ccc(-c2ccccc2[N+](=O)[O-])o1,-21,9,2,-50,147*,105,104,101
Cc1ccc2cccc(NC(=S)NC(=O)c3ccccc3)c2n1,12,1,1,-68,169*,170*,111,95
CSCC[C@H](NC(=O)CCn1nnc2ccccc2c1=O)C(=O)O,-3,4,-5,-39,139*,92,103,99
Oc1ccccc1C1CC(c2cccs2)=NC(c2ccc(Cl)cc2)N1 (stereo unspecified),33,4,3,-45,140*,139*,108,91
Cc1nonc1CC(=O)N1CCCC(C(=O)c2ccc(Cl)cc2)C1 (stereo unspecified),-9,4,-2,8,97,.,.,.
Cc1cccc(Nc2nnc(SC/C(O)=C(\C#N)c3nc4ccccc4[nH]3)s2)c1C,16,3,.,-63,148*,145*,103,90
COc1ccc(C)cc1S(=O)(=O)N(C)CC(=O)NC1CCCCCC1,-7,3,-8,-38,136*,99,109,97
CCOc1ccc(-c2nnc3n2N=C(c2ccc(OC)cc2)CS3)cc1,1,5,1,-5,109,.,.,.
O=[N+]([O-])c1ccccc1SN(Cc1ccccc1)c1ccccn1,-3,2,-6,-6,107,.,.,.
Cc1ccc(C(=O)NC(=O)OCCn2c(C)cnc2[N+](=O)[O-])cc1,6,5,0,6,98,.,.,.
O=C1CCCC(=O)N1c1ccc(Oc2ccc(Cl)cc2)cc1,2,2,.,14,88,.,.,.
Nc1c(C(=O)c2ccc(Br)s2)oc2ccccc12,-4,4,-1,-82,177*,158*,115,110
Cn1c(O)c(N=Nc2nc(-c3ccccc3)cs2)c2ccccc21,10,5,.,-55,147*,159*,106,96
O=C1Cc2ccccc2C(=O)N1CCc1ccccc1,1,4,2,-55,155*,136*,102,97
Cn1c2ccccc2c2ncn(CCCN3CCOCC3)c(=O)c21,5,3,.,-42,140*,154*,112,108
O=C(NCc1ccncc1)C(=O)N/N=C/c1ccc(OCc2ccccc2)cc1,-2,6,0,2,98,.,.,.
O=C1CC(Nc2ccc(N3CCOCC3)cc2)C(=O)N1Cc1ccccc1 (stereo unspecified),12,2,0,6,97,.,.,.
